Experimental data from ChEMBL document CHEMBL1687824, “Overexpression of patA and patB, which encode ABC transporters, is associated with fluoroquinolone resistance in clinical isolates of Streptococcus pneumoniae” (2011).
In brackets after ≈: the same amount, converted by molar mass.

How the values were obtained:
Streptococcus pneumoniae [1] = assay: Antibacterial activity against wild type Streptococcus pneumoniae M3 NCTC 7466 type 2 by standardized agar doubling dilution method in presence of 50 uM sodium orthovanadate efflux pump inhibitor; type: functional
Procedure, shortened: (§1)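 MIC by agar doubling dilution per BSAC guidelines; strains pregrown in brain heart infusion broth 24 h, 37°C, 5% CO2. MICs measured alone and with efflux pump inhibitors reserpine (20 μg/ml) or sodium orthovanadate (50 μM); synergy defined as ≥2-dilution MIC reduction in presence of inhibitor.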

Streptococcus pneumoniae [2] = assay: Antibacterial activity against Streptococcus pneumoniae M86A overexpressing patA, patB and inactivated patA with single mutation by standardized agar doubling dilution method; type: functional
Procedure, shortened: (§2)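 MICs were determined by agar doubling dilution following BSAC guidelines, with no efflux inhibitor. Strains were grown in brain heart infusion broth for 24 h at 37°C in 5% CO2. Species identity was confirmed by Gram stain, optochin sensitivity and capsule test. Control strain R6 was tested alongside.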

Streptococcus pneumoniae [3] = assay: Antibacterial activity against fluoroquinolone-resistant Streptococcus pneumoniae by standardized agar doubling dilution method; type: functional
Procedure, shortened: (§3)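 MIC by agar doubling dilution following BSAC guidelines. Strains grown in brain heart infusion broth 24 h at 37°C in 5% CO2. Where an efflux pump inhibitor applies, MIC redetermined with reserpine at 20 μg/ml or sodium orthovanadate at 50 μM. Synergy taken as a fall in MIC of ≥2 dilutions with inhibitor present. Dye resistance defined relative to R6 (both dyes ≥2 dilutions higher).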

Streptococcus pneumoniae [4] = assay: Antibacterial activity against fluoroquinolone, dye-susceptible Streptococcus pneumoniae M295 S overexpressing patA, patB by standardized agar doubling dilution method in presence of 50 uM sodium orthovanadate efflux pump inhibitor; type: functional; procedure, shortened: as §1
Streptococcus pneumoniae [5] = assay: Antibacterial activity against Streptococcus pneumoniae M87A overexpressing patA, patB and inactivated patA with single mutation by standardized agar doubling dilution method in presence of 50 uM sodium orthovanadate efflux pump inhibitor; type: functional
Procedure, shortened: (§4)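 MICs were determined by BSAC agar doubling dilution in the presence of sodium orthovanadate at 50 μM. Cultures were grown in BHI broth for 24 h at 37°C in 5% CO2, with R6 as control. Synergy was defined as an MIC reduction of ≥2 dilutions with the inhibitor present.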

Streptococcus pneumoniae [6] = assay: Antibacterial activity against Streptococcus pneumoniae M317 overexpressing patA, patB and inactivated patB with single mutation by standardized agar doubling dilution method; type: functional; procedure, shortened: as §2
Streptococcus pneumoniae [7] = assay: Antibacterial activity against Streptococcus pneumoniae M301 overexpressing patA, patB and inactivated patA with single mutation by standardized agar doubling dilution method; type: functional
Procedure, shortened: (§5)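 MICs determined by BSAC standardized agar doubling dilution. Strains were grown in brain heart infusion broth for 24 h at 37°C in 5% CO2. Inhibitor arms had reserpine at 20 μg/ml or sodium orthovanadate at 50 μM in the agar. Mutants were made by transforming magellan2 insertion amplimers into clinical isolates and selecting on spectinomycin 100 mg/liter, with a no-DNA spontaneous-mutation control.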

Streptococcus pneumoniae [8] = assay: Antibacterial activity against Streptococcus pneumoniae M308 overexpressing patA, patB and inactivated patB with single mutation by standardized agar doubling dilution method in presence of 50 uM sodium orthovanadate efflux pump inhibitor; type: functional; procedure, shortened: as §5
Streptococcus pneumoniae [9] = assay: Antibacterial activity against Streptococcus pneumoniae M317 overexpressing patA, patB and inactivated patB with single mutation by standardized agar doubling dilution method in presence of 50 uM sodium orthovanadate efflux pump inhibitor; type: functional; procedure, shortened: as §4
Streptococcus pneumoniae [10] = assay: Antibacterial activity against fluoroquinolone-resistant Streptococcus pneumoniae M83 FQ-R overexpressing patA, patB by standardized agar doubling dilution method in presence of 20 ug/ml reserpine efflux pump inhibitor; type: functional
Procedure, shortened: (§6)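 Clinical S. pneumoniae isolates grown in BHI broth 24 h at 37°C in 5% CO2. MICs by agar doubling dilution per BSAC guidelines, alone or with efflux inhibitor reserpine (20 μg/ml) or sodium orthovanadate (50 μM). Synergy defined as ≥2-dilution MIC reduction in presence of inhibitor.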

Streptococcus pneumoniae [11] = assay: Antibacterial activity against fluoroquinolone, dye-resistant Streptococcus pneumoniae M42 overexpressing patA, patB by standardized agar doubling dilution method; type: functional; procedure, shortened: as §3
Streptococcus pneumoniae [12] = assay: Antibacterial activity against Streptococcus pneumoniae M298 overexpressing patA, patB and inactivated patA with single mutation by standardized agar doubling dilution method
Streptococcus pneumoniae [13] = assay: Antibacterial activity against fluoroquinolone-resistant Streptococcus pneumoniae by standardized agar doubling dilution method in presence of 50 uM sodium orthovanadate efflux pump inhibitor; type: functional; procedure, shortened: as §3
Streptococcus pneumoniae [14] = assay: Antibacterial activity against fluoroquinolone-resistant Streptococcus pneumoniae M98 FQ-R overexpressing patA, patB by standardized agar doubling dilution method in presence of 20 ug/ml reserpine efflux pump inhibitor; type: functional; procedure, shortened: as §1
Streptococcus pneumoniae [15] = assay: Antibacterial activity against Streptococcus pneumoniae M45B overexpressing patA, patB and inactivated patB with single mutation by standardized agar doubling dilution method; type: functional; procedure, shortened: as §2
Streptococcus pneumoniae [16] = assay: Antibacterial activity against Streptococcus pneumoniae M87B overexpressing patA, patB and inactivated patB with single mutation by standardized agar doubling dilution method; type: functional; procedure, shortened: as §2
Streptococcus pneumoniae [17] = assay: Antibacterial activity against wild type Streptococcus pneumoniae M4 NCTC 7465 type 1 by standardized agar doubling dilution method; type: functional; procedure, shortened: as §3
Streptococcus pneumoniae [18] = assay: Antibacterial activity against Streptococcus pneumoniae M50B overexpressing patA, patB and inactivated patB with single mutation by standardized agar doubling dilution method in presence of 50 uM sodium orthovanadate efflux pump inhibitor; type: functional; procedure, shortened: as §4
Streptococcus pneumoniae [19] = assay: Antibacterial activity against Streptococcus pneumoniae M304 overexpressing patA, patB and inactivated patA with single mutation by standardized agar doubling dilution method; type: functional; procedure, shortened: as §5
Streptococcus pneumoniae [20] = assay: Antibacterial activity against Streptococcus pneumoniae M307 overexpressing patA, patB and inactivated patB with single mutation by standardized agar doubling dilution method in presence of 50 uM sodium orthovanadate efflux pump inhibitor; type: functional; procedure, shortened: as §5
Streptococcus pneumoniae [21] = assay: Antibacterial activity against Streptococcus pneumoniae M310 overexpressing patA, patB and inactivated patB with single mutation by standardized agar doubling dilution method in presence of 20 ug/ml reserpine efflux pump inhibitor; type: functional; procedure, shortened: as §5
Streptococcus pneumoniae [22] = assay: Antibacterial activity against Streptococcus pneumoniae M314 overexpressing patA, patB and inactivated patA with single mutation by standardized agar doubling dilution method; type: functional; procedure, shortened: as §5
Streptococcus pneumoniae [23] = assay: Antibacterial activity against fluoroquinolone-resistant Streptococcus pneumoniae M79 FQ-R overexpressing patA, patB by standardized agar doubling dilution method; type: functional; procedure, shortened: as §6
Streptococcus pneumoniae [24] = assay: Antibacterial activity against Streptococcus pneumoniae M45A overexpressing patA, patB and inactivated patA with single mutation by standardized agar doubling dilution method in presence of 20 ug/ml reserpine efflux pump inhibitor; type: functional
Procedure, shortened: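 MICs were determined by BSAC agar doubling dilution in the presence of reserpine at 20 μg/ml. Strains were grown in BHI broth for 24 h at 37°C in 5% CO2, with R6 as control. Synergy was defined as an MIC drop of ≥2 dilutions with the inhibitor.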

Streptococcus pneumoniae [25] = assay: Antibacterial activity against dye-resistant Streptococcus pneumoniae by standardized agar doubling dilution method; type: functional; procedure, shortened: as §3
Streptococcus pneumoniae [26] = assay: Antibacterial activity against Streptococcus pneumoniae M55B overexpressing patA, patB and inactivated patB with single mutation by standardized agar doubling dilution method in presence of 50 uM sodium orthovanadate efflux pump inhibitor; type: functional; procedure, shortened: as §4
Streptococcus pneumoniae [27] = assay: Antibacterial activity against Streptococcus pneumoniae M298 overexpressing patA, patB and inactivated patA with single mutation by standardized agar doubling dilution method in presence of 50 uM sodium orthovanadate efflux pump inhibitor; type: functional; procedure, shortened: as §5
Streptococcus pneumoniae [28] = assay: Antibacterial activity against fluoroquinolone-resistant Streptococcus pneumoniae M97 FQ-R overexpressing patA, patB by standardized agar doubling dilution method; type: functional; procedure, shortened: as §1

SMILES	MIC (Streptococcus pneumoniae [1]) [µg/mL]	MIC (Streptococcus pneumoniae [2]) [µg/mL]	MIC90 (Streptococcus pneumoniae [3]) [µg/mL]	MIC (Streptococcus pneumoniae [4]) [µg/mL]	MIC (Streptococcus pneumoniae [5]) [µg/mL]	MIC (Streptococcus pneumoniae [6]) [µg/mL]	MIC (Streptococcus pneumoniae [7]) [µg/mL]	MIC (Streptococcus pneumoniae [8]) [µg/mL]	MIC (Streptococcus pneumoniae [9]) [µg/mL]	MIC (Streptococcus pneumoniae [10]) [µg/mL]	MIC (Streptococcus pneumoniae [11]) [µg/mL]	MIC (Streptococcus pneumoniae [12]) [µg/mL]	MIC90 (Streptococcus pneumoniae [13]) [µg/mL]	MIC (Streptococcus pneumoniae [14]) [µg/mL]	MIC (Streptococcus pneumoniae [15]) [µg/mL]	MIC (Streptococcus pneumoniae [16]) [µg/mL]	MIC (Streptococcus pneumoniae [17]) [µg/mL]	MIC (Streptococcus pneumoniae [18]) [µg/mL]	MIC (Streptococcus pneumoniae [19]) [µg/mL]	MIC (Streptococcus pneumoniae [20]) [µg/mL]	other results
O=C(O)c1cn(C2CC2)c2cc(N3CCNCC3)c(F)cc2c1=O [CIPROFLOXACIN]	1	1 (≈ 3.02 µM)	8 (≈ 24.1 µM)	0.25	8	8 (≈ 24.1 µM)	8 (≈ 24.1 µM)	0.12	8	64	64 (≈ 193 µM)	8 (≈ 24.1 µM)	2	2	1 (≈ 3.02 µM)	8 (≈ 24.1 µM)	1 (≈ 3.02 µM)	4	4 (≈ 12.1 µM)	8	MIC (Streptococcus pneumoniae [21]): 1 µg/mL; MIC (Streptococcus pneumoniae [22]): 8 µg/mL (≈ 24.1 µM); MIC (Streptococcus pneumoniae [23]): 32 µg/mL (≈ 96.6 µM); MIC (Streptococcus pneumoniae [24]): 1 µg/mL; MIC (Streptococcus pneumoniae [25]): 0.25 µg/mL (≈ 0.754 µM); MIC90 (Streptococcus pneumoniae [25]): 0.25 µg/mL (≈ 0.754 µM); MIC (Streptococcus pneumoniae [26]): 2 µg/mL; MIC (Streptococcus pneumoniae [27]): 8 µg/mL; MIC (Streptococcus pneumoniae [28]): 8 µg/mL (≈ 24.1 µM)
CC[n+]1c(-c2ccccc2)c2cc(N)ccc2c2ccc(N)cc21.[Br-] [HOMIDIUM BROMIDE]	0.3	0.5	2	0.5	0.5	0.5	0.5	0.5	0.5	4	8	0.5	0.5	0.12	0.5	0.5	2	0.5	0.5	2	MIC (Streptococcus pneumoniae [21]): 0.5 µg/mL; MIC (Streptococcus pneumoniae [22]): 0.5 µg/mL; MIC (Streptococcus pneumoniae [23]): 2 µg/mL; MIC (Streptococcus pneumoniae [24]): 0.5 µg/mL; MIC (Streptococcus pneumoniae [25]): 16 µg/mL; MIC90 (Streptococcus pneumoniae [25]): 16 µg/mL; MIC (Streptococcus pneumoniae [26]): 0.5 µg/mL; MIC (Streptococcus pneumoniae [27]): 0.5 µg/mL; MIC (Streptococcus pneumoniae [28]): 4 µg/mL
